Bioassay records: PubChem BioAssay, Johns Hopkins Ion Channel Center
TRPC4 act: TRPC4 (mouse) channel activation; Q9QUQ5; HEK293 TRPC4beta/mu-opioid, Fluo4 calcium fluorescence; hits give high values; B-score at 10 µM; 310,000 compounds, 0.49% hits;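 active means B-score above 5 SD of library B-scores, and initial fluorescence ratio not above library mean plus 5 SD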;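 further: positive B-score marks a calcium rise read as TRPC4 activation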
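Test system: HEK293 cells stably co-expressing mouse TRPC4beta and mu-opioid receptor | Schedule: Fluo4 dye loading 45 min at room temperature, 110 s recording | Measured by: Kinetic Fluo4 calcium fluorescence, 5 s baseline at 1 Hz | Evaluation: B score of integrated ratio | Controls: Buffer (low) and maximal DAMGO (high)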
TRPC4 potent: allosteric potentiators of mouse TRPC4 channel; 310,000 compounds, 0.42% hits; HEK293 TRPC4beta/mu-opioid, DAMGO EC20, Fluo-4 Ca2+ flux; hits give high values; B-score at 10 µM; AID 2227;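 active means B-score of calcium response area above 5 SD of library B-scores, with initial fluorescence ratio within 5 SD of library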;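 further: B-score of integrated fluorescence ratio over time as area under calcium response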
TRPC6 act: mouse TRPC6 channel activation; Q61143; HEK293-TRPC6 membrane potential dye fluorescence; hits give high values; B-score at 10 µM; 310,000 compounds, 0.13% hits; AID 2550;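 active means B-score of the integrated fluorescence ratio above library mean plus 3 SD, and starting fluorescence ratio within library mean plus 5 SD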;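 further: higher score means more depolarization so channel activation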
TRPC4 block: inhibitors of mouse TRPC4 channel; HEK293 TRPC4beta/mu-opioid, DAMGO-evoked Fluo4 calcium flux; hits give low values; B-score at 10 µM; 300,000 compounds, 0.39% hits; Q9QUQ5;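 active means B-score over 3 SD under the library average, no early fluorescence shift, positive overall ratio signal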
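Assay system: HEK293 cells with stable TRPC4beta plus mu-opioid receptor expression. Dosing: single dose. Measured by: Fluo4 Ca2+ flux fluorescence. Also added: DAMGO in two steps, submaximal then maximal. Read-out: B score from integrated Fluo4 fluorescence ratio.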
TRPC6 inh: inhibitors of mouse TRPC6 channel | B-score at 10 µM | HEK293-TRPC6, membrane potential dye, ACh-evoked depolarization; hits give low values | 310,000 compounds, 1.1% hits | Q61143 | AID 2553;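 active means B-score under library mean minus 3 SD, initial fluorescence not abnormally high, positive integrated signal ratio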;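 further: B-score derived from integrated fluorescence ratio over the kinetic read; more negative B-score means stronger inhibition of depolarization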
* marks the source's active call; other numbers are inactive results; i = inactive. In the library only some 2.3% were active in any assay of this set; here they are far more common.

SMILES	TRPC4 act	TRPC4 potent	TRPC6 act	TRPC4 block	TRPC6 inh
Cc1ncccc1C(=O)N1CCCC(C(=O)c2ccc3c4c(cccc24)CC3)C1 (stereo not drawn)	i	i	i	i	i
CCCCn1c(N)c(N(CC(C)C)C(=O)c2cc(S(=O)(=O)N3CCOCC3)ccc2Cl)c(=O)[nH]c1=O	i	i	i	i	i
N#Cc1ccccc1S(=O)(=O)c1ccccc1C(=O)Nc1ccccc1	i	i	i	i	i
CC1(C)CC(NC(=O)c2ccncc2)CC(C)(C)N1O	79*	i	i	i	i
NC(=O)c1cc(NC(=O)CCc2nc3ccccc3s2)cc(C(N)=O)c1	i	i	i	i	i
FC(F)(F)c1ccnc(N2CCN(Cc3cnc(-c4ccccc4)[nH]3)CC2)c1	i	i	i	-7*	i
Cc1cc(SCC(=O)OCC(=O)NCC2CCCO2)c(C)cc1Br (stereo not drawn)	i	i	i	i	i
C/C(=N\O)C(C)(C)Nc1ccccc1F	i	i	i	i	i
COc1ccc(-c2nn(-c3ccccc3)cc2C(=O)NCC2CCCO2)cc1 (stereo not drawn)	49*	i	i	i	i
Cc1ccc(-c2cn(-c3ccccc3)c(SCC(N)=O)n2)cc1C	i	21*	i	i	i
CCCC(=O)N1CCc2cc(-c3nc(N)sc3C)ccc21	101*	i	i	i	i
COc1cc(C2NCCc3c2[nH]c2ccccc32)ccc1OC(C)C (stereo not drawn)	i	i	i	i	-6.1*
CN(C)C(CNC(=O)CCS(=O)(=O)c1ccccc1)c1ccccc1 (stereo not drawn)	96*	i	i	i	i
CC(OCC(O)CN(C)CCOc1ccccc1)c1ccc(Cl)cc1 (stereo not drawn)	i	i	i	-6*	i
Clc1ccc(OCCn2ccnc2)cc1Cl	57*	14*	i	i	i
COc1ccc(N2CC(C(=O)Nc3nc4ccc(F)cc4s3)CC2=O)c(OC)c1 (stereo not drawn)	i	i	i	i	i
O=C(c1ccc2c3c(cccc13)CC2)C1CCCN(Cc2ccncc2)C1 (stereo not drawn)	44*	i	i	i	i
CC(COc1ccccc1Cc1ccccc1)N1CCCCC1 (stereo not drawn)	67*	i	12*	i	i
O=C1CC(c2ccc(O)cc2)Oc2cc(O)cc(O)c21 (stereo not drawn)	i	i	i	i	i
Cc1ccc(-c2cc(-c3n[nH]c(=S)n3C)c3ccccc3n2)cc1	i	12*	i	i	i
N#Cc1c2ccc(OCC(=O)NCc3ccco3)cc2n2ccccc12	i	i	i	i	i
COC(=O)c1ccc(N2CCN(C)CC2)c(NC(=O)COc2ccccc2)c1	120*	i	i	i	i
Cc1ccc(S(=O)(=O)N(CC(=O)Nc2ccc(C(N)=O)cc2)C(=O)N2CCN(C)CC2)cc1	i	i	i	i	i
Cn1c(-c2ccccc2)cnc1NCc1ccccc1	i	i	i	-6*	i
COc1cc(S(=O)(=O)NCCCn2ccnc2)ccc1F	i	i	i	i	i
SMILES	TRPC4 act	TRPC4 potent	TRPC6 act	TRPC4 block	TRPC6 inh
O=S(=O)(c1ccc(F)c(F)c1)N1CCC2(CC1)OCCO2	i	i	i	i	i
Cc1ccc(C)n1-c1ncc(Br)cn1	i	21*	i	i	i
Cc1ccc(C)c2[nH]c(=O)c(C(c3nnnn3CCc3ccccc3)N3CCOCC3)cc12 (stereo not drawn)	i	i	i	i	i
Cc1sc2ncnc(NCC(c3ccco3)N3CCCC3)c2c1C (stereo not drawn)	163*	i	i	i	i
CC12CCC(c3c(C(=O)N4CCOCC4)nn(-c4ccccc4)c31)C2(C)C (stereo not drawn)	i	10*	i	i	i
CCn1c(N2CCN(CC(=O)Nc3cccc(C)c3C)CC2)nc2ccccc21	147*	i	i	i	i
Cc1cccc(C(=O)NC(=S)NNC(=O)COc2c(C)cccc2C)c1	102*	i	i	i	i
Cc1cccc(NC(=S)NC(C)CCc2ccccc2)c1 (stereo not drawn)	i	i	i	i	i
Cc1nnc(Nc2ccc(C(=O)NCCO)cc2)c2ccccc12	i	i	i	i	i
CCOC(=O)CSc1nc2ccccc2c(=O)n1CC1CCCC1	i	i	i	-9*	i
COC(=O)CS(=O)(=O)c1cc(Br)cc2c1N(C(C)=O)CC2	i	i	i	i	i
Cc1ccc(C2N(c3cccc(Cl)c3)C(=O)C3CCCN32)o1 (stereo not drawn)	i	33*	i	i	i
Clc1ccc2nc(N3CCNCC3)nc(-c3ccccc3)c2c1	102*	i	i	i	i
O=C(NCC(=O)N(c1cccc(F)c1)C(C(=O)NC1CCCC1)c1ccco1)c1ccco1 (stereo not drawn)	i	i	i	i	i
O=C(Nc1nnc(COc2ccc(Cl)cc2)s1)c1ccco1	i	i	i	i	i
Cn1c(=O)n(CCCO)c(=O)c2c1nc1n2CCCN1Cc1ccccc1	i	i	i	-6*	i
COc1ccc2c(Cl)c(-c3nnc(SCC(=O)c4ccccc4)n3C)sc2c1	104*	i	i	i	i
CCCCc1nnc(NC(=O)C2CCN(c3ncnc4sc(C)c(C)c34)CC2)s1	i	93*	i	i	i
O=C(CN1C(=O)/C(=C/c2ccccc2)SC1=S)N1CCN(CCc2ccccn2)CC1	i	i	i	i	i
COc1cccc(CN2CCC(n3nccc3NC(=O)CCOc3ccccc3)CC2)c1	i	i	i	i	i
CCOC(=O)Cc1csc(NC(=O)NC2(C(F)(F)F)Oc3cc(Cl)c(Cl)cc3O2)n1	i	i	i	-7*	i
Cc1ccc2c(c1)C(c1ccccc1)N(C(=O)CC(C)C)CC(=O)N2 (stereo not drawn)	i	i	i	i	i
Cc1cc(Br)cc2c1NC(=O)C2(c1c(C)n(C)n(-c2ccccc2)c1=O)c1c(C)n(C)n(-c2ccccc2)c1=O	i	i	i	i	i
